Reference: ChEMBL document CHEMBL5705905, “Pharmacological targeting of kinases MST1 and MST2 augments tissue repair and regeneration” (Sci Transl Med, 2016)
Calls of active or inactive are those of the source. The rule behind the calls is not given here.

Tests used:
HepG2 [1] = experiment: Induction of apoptosis in human HepG2 cells overexpressing MST2 assessed as viable cells at 3 uM by annexinV staining (Rvb =84.2 %); format: functional; conditions: read-out: Activity
Mus musculus [2] = experiment: Protection against APAP induced liver injury in mouse assessed as continual expansion of centrilobular necrotic lesions at 1 mg/kg, ip administered at 1.5 hrs by TUNEL staining; format: functional, organism-based
[3] = tested on: Phosphatidylinositol 4,5-bisphosphate 3-kinase catalytic subunit alpha isoform (Homo sapiens), P42336 [M1043I]; experiment: Inhibition of PIK3CA M1043I mutant (unknown origin) assessed as remaining activity at 1 uM by Kinome scan method relative to control
[4] = target: MAP kinase-interacting serine/threonine-protein kinase 1 (Homo sapiens) (UniProt Q9BUB5); experiment: Inhibition of MKNK1 (unknown origin) assessed as remaining activity at 1 uM by Kinome scan method relative to control
Chain of MAP kinase-interacting serine/threonine-protein kinase 1 (Homo sapiens) (Q9BUB5 whole entry, looked up): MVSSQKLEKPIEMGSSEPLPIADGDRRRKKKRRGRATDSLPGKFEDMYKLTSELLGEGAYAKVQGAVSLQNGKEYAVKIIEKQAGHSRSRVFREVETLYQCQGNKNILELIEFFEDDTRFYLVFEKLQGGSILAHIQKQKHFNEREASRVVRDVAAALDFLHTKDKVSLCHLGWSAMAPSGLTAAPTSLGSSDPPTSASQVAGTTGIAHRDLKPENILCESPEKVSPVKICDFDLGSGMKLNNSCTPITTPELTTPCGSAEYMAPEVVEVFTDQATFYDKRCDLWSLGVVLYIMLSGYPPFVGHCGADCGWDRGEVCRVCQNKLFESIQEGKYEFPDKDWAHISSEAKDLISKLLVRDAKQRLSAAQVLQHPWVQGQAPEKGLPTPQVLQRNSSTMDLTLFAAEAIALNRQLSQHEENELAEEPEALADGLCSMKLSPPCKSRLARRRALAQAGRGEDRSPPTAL

[5] = target: Cyclin-dependent kinase 13 (Homo sapiens) (UniProt Q14004); experiment: Inhibition of CDC2L5 (unknown origin) assessed as remaining activity at 1 uM by Kinome scan method relative to control
Chain of Cyclin-dependent kinase 13 (Homo sapiens) (Q14004 whole entry, looked up): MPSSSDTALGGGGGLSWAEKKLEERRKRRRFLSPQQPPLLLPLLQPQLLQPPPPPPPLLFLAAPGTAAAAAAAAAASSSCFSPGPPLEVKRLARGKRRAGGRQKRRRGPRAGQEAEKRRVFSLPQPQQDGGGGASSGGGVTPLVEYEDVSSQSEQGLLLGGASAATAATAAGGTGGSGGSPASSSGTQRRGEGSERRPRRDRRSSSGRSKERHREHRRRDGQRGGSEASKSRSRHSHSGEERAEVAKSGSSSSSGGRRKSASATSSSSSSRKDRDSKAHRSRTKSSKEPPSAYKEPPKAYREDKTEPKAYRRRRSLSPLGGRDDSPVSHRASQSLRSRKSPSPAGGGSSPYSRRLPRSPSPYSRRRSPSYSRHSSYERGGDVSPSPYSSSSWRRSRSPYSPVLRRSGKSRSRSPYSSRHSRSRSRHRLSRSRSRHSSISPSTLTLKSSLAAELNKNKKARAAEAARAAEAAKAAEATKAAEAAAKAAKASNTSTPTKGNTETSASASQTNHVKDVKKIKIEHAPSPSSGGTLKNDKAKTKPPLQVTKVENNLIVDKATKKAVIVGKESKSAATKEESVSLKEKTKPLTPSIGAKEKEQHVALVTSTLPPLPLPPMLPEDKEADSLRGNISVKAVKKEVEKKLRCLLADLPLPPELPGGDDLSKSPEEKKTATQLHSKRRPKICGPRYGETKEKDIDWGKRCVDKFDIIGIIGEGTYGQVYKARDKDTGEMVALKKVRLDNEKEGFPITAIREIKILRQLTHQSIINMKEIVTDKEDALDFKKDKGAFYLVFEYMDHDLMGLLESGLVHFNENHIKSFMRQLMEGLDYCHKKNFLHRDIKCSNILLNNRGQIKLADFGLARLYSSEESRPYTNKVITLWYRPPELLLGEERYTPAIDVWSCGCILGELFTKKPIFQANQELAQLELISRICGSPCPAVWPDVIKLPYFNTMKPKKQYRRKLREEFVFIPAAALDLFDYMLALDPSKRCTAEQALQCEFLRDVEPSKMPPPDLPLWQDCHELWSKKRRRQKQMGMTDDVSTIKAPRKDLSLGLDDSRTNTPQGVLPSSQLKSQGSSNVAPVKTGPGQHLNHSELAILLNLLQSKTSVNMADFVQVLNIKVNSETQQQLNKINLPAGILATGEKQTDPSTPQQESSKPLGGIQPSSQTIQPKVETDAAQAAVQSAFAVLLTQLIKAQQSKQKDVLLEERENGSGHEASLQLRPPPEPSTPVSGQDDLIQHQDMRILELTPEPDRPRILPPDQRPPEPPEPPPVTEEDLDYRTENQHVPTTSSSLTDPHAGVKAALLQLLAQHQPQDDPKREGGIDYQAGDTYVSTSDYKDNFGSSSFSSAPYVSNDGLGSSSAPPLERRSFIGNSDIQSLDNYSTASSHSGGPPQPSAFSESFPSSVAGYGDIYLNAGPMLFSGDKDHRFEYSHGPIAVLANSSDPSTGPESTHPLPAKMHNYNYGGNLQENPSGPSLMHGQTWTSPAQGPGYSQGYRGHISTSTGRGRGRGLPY
Summary of the method: (§1)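 Active-site-dependent competition-binding profiling (KINOMEscan) at 1 μM against a 468-kinase panel; compound supplied from a 10 mM DMSO stock. Read-out is ctrl% = (test signal − positive control signal)/(negative control signal − positive control signal) × 100. DMSO is the negative control (100%) and a control compound the positive control (0%). Lower ctrl% means tighter binding.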

[6] = target: Serine/threonine-protein kinase 32B (Homo sapiens) (UniProt Q9NY57); experiment: Inhibition of YANK2 (unknown origin) assessed as remaining activity at 1 uM by Kinome scan method relative to control
Chain of Serine/threonine-protein kinase 32B (Homo sapiens) (Q9NY57 whole entry): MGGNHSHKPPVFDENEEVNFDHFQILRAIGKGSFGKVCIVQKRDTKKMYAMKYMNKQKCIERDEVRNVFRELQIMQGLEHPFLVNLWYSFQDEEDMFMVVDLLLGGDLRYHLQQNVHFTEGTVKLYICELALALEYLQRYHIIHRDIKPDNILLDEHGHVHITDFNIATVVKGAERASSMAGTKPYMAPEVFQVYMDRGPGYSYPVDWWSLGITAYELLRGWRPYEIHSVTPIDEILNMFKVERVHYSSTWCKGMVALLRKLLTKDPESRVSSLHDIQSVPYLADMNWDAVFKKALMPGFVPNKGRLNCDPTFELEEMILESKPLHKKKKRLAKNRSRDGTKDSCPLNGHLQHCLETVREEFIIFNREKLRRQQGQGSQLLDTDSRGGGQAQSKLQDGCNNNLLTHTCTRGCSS

[7] = target: Calcium/calmodulin-dependent protein kinase type 1B (Homo sapiens) (UniProt Q6P2M8); experiment: Inhibition of CAMK1B (unknown origin) assessed as remaining activity at 1 uM by Kinome scan method relative to control
Chain of Calcium/calmodulin-dependent protein kinase type 1B (Homo sapiens) (Q6P2M8 whole entry): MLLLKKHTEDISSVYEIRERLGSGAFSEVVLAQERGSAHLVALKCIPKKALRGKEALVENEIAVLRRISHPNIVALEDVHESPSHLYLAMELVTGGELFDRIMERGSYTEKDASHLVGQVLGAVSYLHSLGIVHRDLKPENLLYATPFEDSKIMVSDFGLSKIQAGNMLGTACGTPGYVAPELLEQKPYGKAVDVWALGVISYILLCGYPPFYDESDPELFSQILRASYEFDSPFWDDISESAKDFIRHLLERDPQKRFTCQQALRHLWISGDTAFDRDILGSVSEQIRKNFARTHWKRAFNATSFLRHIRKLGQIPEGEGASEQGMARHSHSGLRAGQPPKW
Summary of the method: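 Active-site-dependent competition-binding (KINOMEscan) panel of 468 kinases, test compound at 1 μM (from a 10 mM DMSO stock). Read-out is ctrl% = (test signal − positive control signal)/(negative control signal − positive control signal) × 100. DMSO is the negative control (100%) and a control compound is the positive control (0%). Lower ctrl% means tighter binding.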

[8] = target: Ephrin type-B receptor 2 (Homo sapiens) (UniProt P29323); experiment: Inhibition of EPHB2 (unknown origin) assessed as remaining activity at 1 uM by Kinome scan method relative to control
Chain of Ephrin type-B receptor 2 (Homo sapiens) (P29323 whole entry, the tested form may be a part): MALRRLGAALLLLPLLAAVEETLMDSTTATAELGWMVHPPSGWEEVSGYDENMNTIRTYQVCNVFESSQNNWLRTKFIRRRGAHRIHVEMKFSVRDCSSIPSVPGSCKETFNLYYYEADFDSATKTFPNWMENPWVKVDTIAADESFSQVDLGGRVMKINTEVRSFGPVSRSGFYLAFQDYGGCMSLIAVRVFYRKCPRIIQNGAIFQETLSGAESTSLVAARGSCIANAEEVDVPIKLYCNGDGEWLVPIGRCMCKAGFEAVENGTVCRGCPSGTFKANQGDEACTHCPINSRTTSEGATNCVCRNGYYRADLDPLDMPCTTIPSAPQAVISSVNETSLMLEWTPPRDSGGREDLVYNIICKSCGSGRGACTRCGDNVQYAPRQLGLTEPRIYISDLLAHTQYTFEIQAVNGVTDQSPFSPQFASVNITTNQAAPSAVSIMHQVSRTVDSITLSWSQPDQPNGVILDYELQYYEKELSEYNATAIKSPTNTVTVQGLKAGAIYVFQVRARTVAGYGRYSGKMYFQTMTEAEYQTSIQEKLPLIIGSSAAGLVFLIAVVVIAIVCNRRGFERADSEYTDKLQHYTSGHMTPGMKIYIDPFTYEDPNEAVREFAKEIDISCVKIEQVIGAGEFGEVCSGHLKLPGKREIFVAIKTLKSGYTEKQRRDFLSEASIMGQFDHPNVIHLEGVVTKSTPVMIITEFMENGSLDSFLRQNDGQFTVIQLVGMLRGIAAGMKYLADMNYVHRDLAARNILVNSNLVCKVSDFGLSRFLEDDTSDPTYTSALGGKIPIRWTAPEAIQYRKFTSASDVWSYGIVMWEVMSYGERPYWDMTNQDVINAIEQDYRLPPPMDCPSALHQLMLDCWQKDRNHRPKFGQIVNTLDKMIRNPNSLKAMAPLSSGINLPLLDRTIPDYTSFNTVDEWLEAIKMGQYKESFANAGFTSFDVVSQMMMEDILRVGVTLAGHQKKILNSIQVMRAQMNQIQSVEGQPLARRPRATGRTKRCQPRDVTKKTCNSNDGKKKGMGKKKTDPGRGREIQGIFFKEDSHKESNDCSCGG

[9] = target: Ribosomal protein S6 kinase alpha-3 (Homo sapiens) (UniProt P51812); experiment: Inhibition of N-terminal kinase domain RSK2 (unknown origin) assessed as remaining activity at 1 uM by Kinome scan method relative to control
Chain of Ribosomal protein S6 kinase alpha-3 (Homo sapiens) (P51812 whole entry, the tested form may be a part): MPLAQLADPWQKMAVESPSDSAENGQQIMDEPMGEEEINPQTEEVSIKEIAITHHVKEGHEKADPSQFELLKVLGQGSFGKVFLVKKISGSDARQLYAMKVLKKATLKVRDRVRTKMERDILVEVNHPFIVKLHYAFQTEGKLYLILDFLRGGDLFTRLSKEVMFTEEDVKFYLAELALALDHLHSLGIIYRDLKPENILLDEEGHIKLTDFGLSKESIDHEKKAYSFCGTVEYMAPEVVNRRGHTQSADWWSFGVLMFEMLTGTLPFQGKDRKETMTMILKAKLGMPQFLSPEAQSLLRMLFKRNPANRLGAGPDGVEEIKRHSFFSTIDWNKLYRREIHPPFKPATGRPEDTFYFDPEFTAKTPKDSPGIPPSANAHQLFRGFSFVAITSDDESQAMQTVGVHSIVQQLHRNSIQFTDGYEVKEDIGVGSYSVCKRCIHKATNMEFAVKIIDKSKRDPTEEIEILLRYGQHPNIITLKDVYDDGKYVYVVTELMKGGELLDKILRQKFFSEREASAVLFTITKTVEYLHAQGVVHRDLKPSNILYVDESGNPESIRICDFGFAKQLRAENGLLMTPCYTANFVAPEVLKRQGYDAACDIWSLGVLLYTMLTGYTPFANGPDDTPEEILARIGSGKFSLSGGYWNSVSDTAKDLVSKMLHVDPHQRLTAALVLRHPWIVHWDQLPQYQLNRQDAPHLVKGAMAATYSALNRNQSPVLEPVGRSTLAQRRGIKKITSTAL

[10] = target: Tyrosine-protein kinase Fyn (Homo sapiens) (UniProt P06241); experiment: Inhibition of FYN (unknown origin) assessed as remaining activity at 1 uM by Kinome scan method relative to control
Chain of Tyrosine-protein kinase Fyn (Homo sapiens) (P06241 2-537 limits assumed): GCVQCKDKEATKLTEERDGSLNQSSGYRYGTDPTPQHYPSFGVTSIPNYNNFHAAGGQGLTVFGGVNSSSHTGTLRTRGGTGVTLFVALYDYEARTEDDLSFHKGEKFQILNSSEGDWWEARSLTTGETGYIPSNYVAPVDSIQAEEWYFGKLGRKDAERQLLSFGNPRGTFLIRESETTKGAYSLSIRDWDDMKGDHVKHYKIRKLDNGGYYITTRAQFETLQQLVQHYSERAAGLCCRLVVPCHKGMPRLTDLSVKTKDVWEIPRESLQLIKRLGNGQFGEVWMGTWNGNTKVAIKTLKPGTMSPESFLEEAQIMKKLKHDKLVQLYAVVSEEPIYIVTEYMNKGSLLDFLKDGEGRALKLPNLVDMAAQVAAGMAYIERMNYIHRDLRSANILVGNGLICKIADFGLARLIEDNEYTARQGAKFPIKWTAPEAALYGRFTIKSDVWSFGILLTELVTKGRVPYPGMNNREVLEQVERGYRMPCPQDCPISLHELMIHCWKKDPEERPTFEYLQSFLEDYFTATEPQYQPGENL

[11] = tested on: Epidermal growth factor receptor (Homo sapiens), P00533 [UNDEFINED MUTATION]; experiment: Inhibition of EGFR L747-S752del/P753S mutant (unknown origin) assessed as remaining activity at 1 uM by Kinome scan method relative to control
[12] = target: Serine/threonine-protein kinase DCLK1 (Homo sapiens, UniProt O15075); experiment: Inhibition of DCAMKL1 (unknown origin) in presence of ATP by enzymatic assay
[13] = target: Myosin light chain kinase (Homo sapiens) (UniProt Q32MK0); experiment: Inhibition of MLCK (unknown origin) assessed as remaining activity at 1 uM by Kinome scan method relative to control
[14] = target: Mitogen-activated protein kinase kinase kinase 15 (Homo sapiens) (UniProt Q6ZN16); experiment: Inhibition of MAP3K15 (unknown origin) assessed as remaining activity at 1 uM by Kinome scan method relative to control
[15] = target: Mitogen-activated protein kinase kinase kinase 3 (Homo sapiens, UniProt Q99759); experiment: Inhibition of MAP3K3 (unknown origin) in presence of ATP by enzymatic assay
[16] = tested on: Phosphatidylinositol 4,5-bisphosphate 3-kinase catalytic subunit alpha isoform (Homo sapiens), P42336 [H1047L]; experiment: Inhibition of PIK3CA H1047L mutant (unknown origin) assessed as remaining activity at 1 uM by Kinome scan method relative to control
[17] = target: Casein kinase II subunit alpha (Homo sapiens) (UniProt P68400); experiment: Inhibition of CSNK2A1 (unknown origin) assessed as remaining activity at 1 uM by Kinome scan method relative to control; summary of the method: as §1
[18] = target: T1, Serine/threonine-protein kinase 4 (Homo sapiens, UniProt Q13043); experiment: Inhibition of MST1 (unknown origin) in presence of ATP by enzymatic assay
T1 sequence (Q13043 whole entry): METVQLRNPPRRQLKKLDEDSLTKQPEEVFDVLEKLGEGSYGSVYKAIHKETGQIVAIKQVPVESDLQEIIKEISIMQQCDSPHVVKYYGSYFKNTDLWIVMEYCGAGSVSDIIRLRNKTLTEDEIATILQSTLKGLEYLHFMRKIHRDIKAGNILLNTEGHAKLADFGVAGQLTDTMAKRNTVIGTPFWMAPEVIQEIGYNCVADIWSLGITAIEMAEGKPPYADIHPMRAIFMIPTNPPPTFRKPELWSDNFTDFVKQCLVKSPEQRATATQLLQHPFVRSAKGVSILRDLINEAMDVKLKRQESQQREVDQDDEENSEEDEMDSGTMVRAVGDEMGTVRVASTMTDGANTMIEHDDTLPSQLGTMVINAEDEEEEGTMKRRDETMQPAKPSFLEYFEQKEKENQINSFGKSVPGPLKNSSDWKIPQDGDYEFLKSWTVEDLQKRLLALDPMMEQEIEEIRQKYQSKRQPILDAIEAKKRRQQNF

[19] = target: SRSF protein kinase 2 (Homo sapiens) (UniProt P78362); experiment: Inhibition of SRPK2 (unknown origin) assessed as remaining activity at 1 uM by Kinome scan method relative to control
[20] = target: Homeodomain-interacting protein kinase 3 (Homo sapiens) (UniProt Q9H422); experiment: Inhibition of HIPK3 (unknown origin) assessed as remaining activity at 1 uM by Kinome scan method relative to control
[21] = target: Myosin-IIIa (Homo sapiens) (UniProt Q8NEV4); experiment: Inhibition of MYO3A (unknown origin) assessed as remaining activity at 1 uM by Kinome scan method relative to control
Mus musculus [22] = experiment: Protection against APAP induced liver injury in mouse assessed as continual expansion of centrilobular necrotic lesions at 1 mg/kg, ip administered at 2.5 hrs by TUNEL staining; format: functional, organism-based
[23] = tested on: Epidermal growth factor receptor (Homo sapiens), P00533 [T790M]; experiment: Inhibition of EGFR T790M mutant (unknown origin) assessed as remaining activity at 1 uM by Kinome scan method relative to control
[24] = target: SRSF protein kinase 1 (Homo sapiens) (UniProt Q96SB4); experiment: Inhibition of SRPK1 (unknown origin) assessed as remaining activity at 1 uM by Kinome scan method relative to control
HepG2 [25] = experiment: Inhibition of Flag-tagged MST1 Y101F mutant (unknown origin) in human HepG2 cells assessed as MOB1 phosphorylation level at 3 uM by immunoblot analysis; format: cell-based

CN1C(=O)c2sccc2N(C)c2nc(Nc3ccc(S(N)(=O)=O)cc3)ncc21
viability at 3 µM (HepG2 [1]): 93.1%
Activity (Mus musculus [2]): Active
Activity [3]: 77%
Activity [4]: 100%
Activity [5]: 90%
Activity [6]: 100%
Activity [7]: 84%
Activity [8]: 100%
Activity [9]: 76%
Activity [10]: 100%
Activity [11]: 73%
IC50 [12]: 27.9 nM
Activity [13]: 87%
Activity [14]: 67%
IC50 [15]: 38.4 nM
Activity [16]: 4.6%
Activity [17]: 94%
IC50 [18]: 9.8 nM
Activity [19]: 93%
Activity [20]: 100%
Activity [21]: 100%
Activity (Mus musculus [22]): Active
Activity [23]: 92%
Activity [24]: 65%
inhibition (HepG2 [25]): Active
